≈ marks a conversion by molar mass, not a printed value.
Assays:
[1] = test system: Bifidobacterium breve; test: Antimicrobial activity against 90 mins hydrogen peroxide-stressed Bifidobacterium breve ATCC 15700 after 18 hrs; assay type: functional
Procedure, shortened: (§1)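 Stress applied for 90 min at 37°C under anaerobic conditions, using MRS (initial pH 6.5) containing H2O2 at each strain's own inhibitory concentration. The H2O2 level was set beforehand by microplate tolerance testing. Challenged cells were regrown in MRS for 24 h (footnote: 18 h) before MIC testing by broth microdilution. Median of four repetitions.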

[2] = test system: Bifidobacterium bifidum; test: Antimicrobial activity against 90 mins hydrogen peroxide-stressed Bifidobacterium bifidum BB12 after 18 hrs; assay type: functional; procedure, shortened: as §1
[3] = test system: Bifidobacterium bifidum; test: Antimicrobial activity against 90 mins oxgall-stressed Bifidobacterium bifidum BB12 after 18 hrs; assay type: functional
Procedure, shortened: (§2)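 Cells pelleted from mid-log MRS culture and resuspended in MRS (initial pH 6.5) with 0.3% (wt/vol) oxgall for 90 min anaerobically at 37°C. They were then regrown in MRS pH 6.5 for 24 h (footnote: 18 h) anaerobically and tested for MIC by the same broth microdilution assay. Median of four repetitions.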

[4] = test system: Bifidobacterium animalis; test: Antimicrobial activity against 90 mins hydrogen peroxide-stressed Bifidobacterium animalis ATCC 27536 after 18 hrs; assay type: functional; procedure, shortened: as §1
[5] = test system: Bifidobacterium bifidum; test: Antimicrobial activity against 60 min 1 M HCl-stressed Bifidobacterium bifidum R0071 after 18 hrs; assay type: functional
Procedure, shortened: (§3)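 Mid-log MRS culture pelleted and resuspended in MRS broth brought to pH 2.0 with 1 M HCl, held anaerobically at 37°C for 60 min, then subcultured in MRS (pH 6.5) for 24 h anaerobically before MIC testing by broth microdilution (as for unstressed cells). Table footnote gives 18 h anaerobic regrowth after the stress. MIC is the median of four repetitions.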

[6] = test system: Bifidobacterium animalis; test: Antimicrobial activity against 60 min 1 M HCl-stressed Bifidobacterium animalis ATCC 27536 after 18 hrs; assay type: functional; procedure, shortened: as §3
[7] = test system: Bifidobacterium longum; test: Antimicrobial activity against Bifidobacterium longum P/N 601377; assay type: functional
Procedure, shortened: (§4)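 Broth microdilution in MRS plus 0.05% L-cysteine-HCl. Mid-log culture adjusted to OD650 0.1, giving about 2.5 × 10^4 to 5.0 × 10^4 CFU/well, then added to twofold serial dilutions of agent. Plates incubated anaerobically at 37°C for 18 h and read at OD650. MIC is the lowest concentration matching the uninoculated blank OD, taken as the median of four repeats.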

[8] = test system: Bifidobacterium breve; test: Antimicrobial activity against 90 mins hydrogen peroxide-stressed Bifidobacterium breve R0070 after 18 hrs; assay type: functional; procedure, shortened: as §1
[9] = test system: Bifidobacterium animalis; test: Antimicrobial activity against 90 mins oxgall-stressed Bifidobacterium animalis ATCC 27536 after 18 hrs; assay type: functional; procedure, shortened: as §2
[10] = test system: Bifidobacterium thermophilum; test: Antimicrobial activity against 90 mins oxgall-stressed Bifidobacterium thermophilum ATCC 25866 after 18 hrs; assay type: functional; procedure, shortened: as §2
[11] = test system: Bifidobacterium bifidum; test: Antimicrobial activity against 90 mins hydrogen peroxide-stressed Bifidobacterium bifidum R0071 after 18 hrs; assay type: functional; procedure, shortened: as §1
[12] = Antimicrobial activity against Bifidobacterium infantis ATCC 15697; assay type: functional, Bifidobacterium longum subsp. infantis; details: Bifidobacterium longum; procedure, shortened: as §4
[13] = test system: Bifidobacterium longum; test: Antimicrobial activity against 90 mins oxgall-stressed Bifidobacterium longum R0175 after 18 hrs; assay type: functional; procedure, shortened: as §2
[14] = test system: Bifidobacterium thermophilum; test: Antimicrobial activity against 90 mins hydrogen peroxide-stressed Bifidobacterium thermophilum ATCC 25866 after 18 hrs; assay type: functional; procedure, shortened: as §1
[15] = test system: Bifidobacterium breve; test: Antimicrobial activity against 90 mins oxgall-stressed Bifidobacterium breve R0070 after 18 hrs; assay type: functional; procedure, shortened: as §2
[16] = test system: Bifidobacterium pseudolongum; test: Antimicrobial activity against 60 min 1 M HCl-stressed Bifidobacterium pseudolongum ATCC 25562 after 18 hrs; assay type: functional; procedure, shortened: as §3
[17] = test system: Bifidobacterium bifidum; test: Antimicrobial activity against 90 mins oxgall-stressed Bifidobacterium bifidum ATCC 15696 after 18 hrs; assay type: functional; procedure, shortened: as §2
[18] = test system: Bifidobacterium pseudolongum; test: Antimicrobial activity against 90 mins oxgall-stressed Bifidobacterium pseudolongum ATCC 25562 after 18 hrs; assay type: functional; procedure, shortened: as §2
[19] = test system: Bifidobacterium longum; test: Antimicrobial activity against 60 min 1 M HCl-stressed Bifidobacterium longum ATCC 15707 after 18 hrs; assay type: functional; procedure, shortened: as §3
[20] = test system: Bifidobacterium longum; test: Antimicrobial activity against 90 mins hydrogen peroxide-stressed Bifidobacterium longum P/N 601377 after 18 hrs; assay type: functional; procedure, shortened: as §1
[21] = Antimicrobial activity against 90 mins oxgall-stressed Bifidobacterium infantis ATCC 15697 after 18 hrs; assay type: functional, Bifidobacterium longum subsp. infantis; details: Bifidobacterium longum; procedure, shortened: as §2
[22] = test system: Bifidobacterium longum; test: Antimicrobial activity against 90 mins oxgall-stressed Bifidobacterium longum ATCC 15708 after 18 hrs; assay type: functional; procedure, shortened: as §2
[23] = test system: Bifidobacterium longum; test: Antimicrobial activity against Bifidobacterium longum ATCC 15707; assay type: functional; procedure, shortened: as §4
[24] = test system: Bifidobacterium thermophilum; test: Antimicrobial activity against Bifidobacterium thermophilum ATCC 25866; assay type: functional; procedure, shortened: as §4
[25] = test system: Bifidobacterium breve; test: Antimicrobial activity against 60 min 1 M HCl-stressed Bifidobacterium breve ATCC 15700 after 18 hrs; assay type: functional; procedure, shortened: as §3
[26] = test system: Bifidobacterium breve; test: Antimicrobial activity against Bifidobacterium breve R0070; assay type: functional; procedure, shortened: as §4
[27] = test system: Bifidobacterium thermophilum; test: Antimicrobial activity against 60 min 1 M HCl-stressed Bifidobacterium thermophilum ATCC 25866 after 18 hrs; assay type: functional; procedure, shortened: as §3
[28] = test system: Bifidobacterium animalis; test: Antimicrobial activity against Bifidobacterium animalis ATCC 27536; assay type: functional; procedure, shortened: as §4
[29] = test system: Bifidobacterium longum; test: Antimicrobial activity against 90 mins oxgall-stressed Bifidobacterium longum P/N 601377 after 18 hrs; assay type: functional; procedure, shortened: as §2
[30] = test system: Bifidobacterium breve; test: Antimicrobial activity against 90 mins oxgall-stressed Bifidobacterium breve ATCC 15700 after 18 hrs; assay type: functional; procedure, shortened: as §2
[31] = test system: Bifidobacterium bifidum; test: Antimicrobial activity against 60 min 1 M HCl-stressed Bifidobacterium bifidum BB12 after 18 hrs; assay type: functional; procedure, shortened: as §3
[32] = test system: Bifidobacterium longum; test: Antimicrobial activity against 90 mins hydrogen peroxide-stressed Bifidobacterium longum R0175 after 18 hrs; assay type: functional; procedure, shortened: as §1
[33] = test system: Bifidobacterium longum; test: Antimicrobial activity against 90 mins hydrogen peroxide-stressed Bifidobacterium longum ATCC 15708 after 18 hrs; assay type: functional; procedure, shortened: as §1
[34] = test system: Bifidobacterium bifidum; test: Antimicrobial activity against 90 mins oxgall-stressed Bifidobacterium bifidum R0071 after 18 hrs; assay type: functional; procedure, shortened: as §2
[35] = test system: Bifidobacterium bifidum; test: Antimicrobial activity against Bifidobacterium bifidum BB12; assay type: functional; procedure, shortened: as §4
[36] = test system: Bifidobacterium bifidum; test: Antimicrobial activity against Bifidobacterium bifidum ATCC 15696; assay type: functional; procedure, shortened: as §4
[37] = Antimicrobial activity against 60 min 1 M HCl-stressed Bifidobacterium infantis ATCC 15697 after 18 hrs; assay type: functional, Bifidobacterium longum subsp. infantis; details: Bifidobacterium longum; procedure, shortened: as §3
[38] = test system: Bifidobacterium longum; test: Antimicrobial activity against 60 min 1 M HCl-stressed Bifidobacterium longum P/N 601377 after 18 hrs; assay type: functional; procedure, shortened: as §3
[39] = test system: Bifidobacterium longum; test: Antimicrobial activity against 60 min 1 M HCl-stressed Bifidobacterium longum R0175 after 18 hrs; assay type: functional; procedure, shortened: as §3
[40] = test system: Bifidobacterium longum; test: Antimicrobial activity against 90 mins hydrogen peroxide-stressed Bifidobacterium longum ATCC 15707 after 18 hrs; assay type: functional; procedure, shortened: as §1
[41] = test system: Bifidobacterium longum; test: Antimicrobial activity against Bifidobacterium longum ATCC 15708; assay type: functional; procedure, shortened: as §4
[42] = test system: Bifidobacterium longum; test: Antimicrobial activity against 90 mins oxgall-stressed Bifidobacterium longum ATCC 15707 after 18 hrs; assay type: functional; procedure, shortened: as §2
[43] = test system: Bifidobacterium longum; test: Antimicrobial activity against Bifidobacterium longum R0175; assay type: functional; procedure, shortened: as §4
[44] = test system: Bifidobacterium breve; test: Antimicrobial activity against Bifidobacterium breve ATCC 15700; assay type: functional; procedure, shortened: as §4
[45] = test system: Bifidobacterium bifidum; test: Antimicrobial activity against Bifidobacterium bifidum R0071; assay type: functional; procedure, shortened: as §4
[46] = test system: Bifidobacterium pseudolongum; test: Antimicrobial activity against Bifidobacterium pseudolongum ATCC 25562; assay type: functional; procedure, shortened: as §4
[47] = test system: Bifidobacterium breve; test: Antimicrobial activity against 60 min 1 M HCl-stressed Bifidobacterium breve R0070 after 18 hrs; assay type: functional; procedure, shortened: as §3

Compound: CN[C@H](CC(C)C)C(=O)N[C@H]1C(=O)N[C@@H](CC(N)=O)C(=O)N[C@H]2C(=O)N[C@H]3C(=O)N[C@H](C(=O)N[C@H](C(=O)O)c4cc(O)cc(O)c4-c4cc3ccc4O)[C@H](O)c3ccc(c(Cl)c3)Oc3cc2cc(c3O[C@@H]2O[C@H](CO)[C@@H](O)[C@H](O)[C@H]2O[C@H]2C[C@](C)(N)[C@H](O)[C@H](C)O2)Oc2ccc(cc2Cl)[C@H]1O [VANCOMYCIN]
- MIC [1]: > 500 µg/mL
- MIC [2]: > 500 µg/mL
- MIC [3]: > 500 µg/mL
- MIC [4]: > 500 µg/mL
- MIC [5]: > 500 µg/mL
- MIC [6]: > 500 µg/mL
- MIC [7]: > 500 µg/mL
- MIC [8]: > 500 µg/mL
- MIC [9]: 1.9 µg/mL (≈ 1.31 µM)
- MIC [10]: > 500 µg/mL
- MIC [11]: > 500 µg/mL
- MIC [12]: > 500 µg/mL
- MIC [13]: > 500 µg/mL
- MIC [14]: > 500 µg/mL
- MIC [15]: > 500 µg/mL
- MIC [16]: 0.98 µg/mL (≈ 0.676 µM)
- MIC [17]: > 500 µg/mL
- MIC [18]: 0.98 µg/mL (≈ 0.676 µM)
- MIC [19]: > 500 µg/mL
- MIC [20]: > 500 µg/mL
- MIC [21]: 0.98 µg/mL (≈ 0.676 µM)
- MIC [22]: 0.98 µg/mL (≈ 0.676 µM)
- MIC [23]: 500 µg/mL (≈ 345 µM)
- MIC [24]: > 500 µg/mL
- MIC [25]: > 500 µg/mL
- MIC [26]: 500 µg/mL (≈ 345 µM)
- MIC [27]: > 500 µg/mL
- MIC [28]: 500 µg/mL (≈ 345 µM)
- MIC [29]: > 500 µg/mL
- MIC [30]: > 500 µg/mL
- MIC [31]: > 500 µg/mL
- MIC [32]: > 500 µg/mL
- MIC [33]: > 500 µg/mL
- MIC [34]: > 500 µg/mL
- MIC [35]: > 500 µg/mL
- MIC [36]: > 500 µg/mL
- MIC [37]: 0.98 µg/mL (≈ 0.676 µM)
- MIC [38]: > 500 µg/mL
- MIC [39]: 0.98 µg/mL (≈ 0.676 µM)
- MIC [40]: > 500 µg/mL
- MIC [41]: 500 µg/mL (≈ 345 µM)
- MIC [42]: > 500 µg/mL
- MIC [43]: 500 µg/mL (≈ 345 µM)
- MIC [44]: > 500 µg/mL
- MIC [45]: 500 µg/mL (≈ 345 µM)
- MIC [46]: > 500 µg/mL
- MIC [47]: > 500 µg/mL

Source: ChEMBL document CHEMBL1142148, “Antibiotic susceptibility profile of bifidobacteria as affected by oxgall, acid, and hydrogen peroxide stress” (2007)
